Reference: ChEMBL document CHEMBL2434910, “Investigation of 3-aryl-pyrimido[5,4-e][1,2,4]triazine-5,7-diones as small molecule antagonists of β-catenin/TCF transcription” (Bioorg Med Chem Lett, 2013)
Calls of active or inactive are those of the source. The calls are words filed in the database; no cut-off is given here.

Columns and labels:
[1] = system: Liver; assay: Metabolic stability in mouse liver microsomes assessed as compound remaining at 1 uM after 3 mins by LC-MS analysis; assay type: ADME, Microsome; conditions: 0.05 h
Summary of the method: (§1)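 Compound (1 μM) incubated at 37°C with mouse liver microsomes to assess metabolic stability.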

[2] = Metabolic stability in mouse liver microsomes assessed as compound remaining at 1 uM after 30 mins by LC-MS analysis; assay type: ADME, Microsome; conditions: read-out: Stability; summary of the method: as §1
[3] = Metabolic stability in mouse liver microsomes assessed as compound remaining at 1 uM after 60 mins by LC-MS analysis; assay type: ADME, Microsome; conditions: read-out: Stability; summary of the method: as §1
[4] = Antagonist activity at Beta-catenin/TCF in rat IEC-6 cells assessed as inhibition of Wnt-3a-induced axin2 expression preincubated for 6 hrs followed by Wnt-3a induction measured after 12 hrs by qPCR analysis; assay type: cell-based
Summary of the method: (§2)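 IEC-6 rat intestinal epithelial cells given compound at a range of concentrations for 6 h, then recombinant mouse Wnt-3a (50 ng/mL) added for 12 h. Target transcript quantified by qPCR with gene-specific primers, normalised to U6. The Wnt-3a-stimulated level with no compound is set to 100%. IC50 taken from concentration-response; mean ± SEM reported where available.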

[5] = system: Liver; assay: Metabolic stability in mouse liver microsomes assessed as half life at 1 uM after 1 to 60 mins by LC-MS analysis; assay type: ADME, Microsome; summary of the method: as §1
[6] = Antagonist activity at Beta-catenin/TCF in rat IEC-6 cells assessed as inhibition of Wnt-3a-induced lgr5 expression preincubated for 6 hrs followed by Wnt-3a induction measured after 12 hrs by qPCR analysis; assay type: cell-based; summary of the method: as §2
[7] = Metabolic stability in mouse liver microsomes assessed as compound remaining at 1 uM after 10 mins by LC-MS analysis; assay type: ADME, Microsome; conditions: read-out: Stability; summary of the method: as §1
[8] = system: DLD-1; assay: Downregulation of total beta-catenin protein level in human DLD1 cells at 3 to 10 uM after 20 hrs by Western blotting analysis; assay type: functional, cell-based
Summary of the method: (§3)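 DLD-1 colorectal cancer cells treated with compound for 20 h in the dark. β-Catenin (free and total pools) and cyclin D1 protein levels assessed by Western blot.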

[9] = system: DLD-1; assay: Antiproliferative activity against human DLD1 cells assessed as inhibition of colony formation at 1 to 3 uM after 2 weeks by crystal violet staining-based assay; assay type: functional, cell-based
Summary of the method: (§4)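 Colony formation assay. DLD-1 (bi-allelic APC mutation) and RKO (no β-catenin dysregulation) colon cancer cells seeded in medium with 10% serum containing compound. Surviving colonies visualised and counted two weeks after plating. Two independent experiments per concentration, each in triplicate. Compound incubations carried out in the dark.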

[10] = Downregulation of free beta-catenin protein level in HEK293T cells at 1 to 10 uM after 3 hrs by Western blotting analysis in presence of GSK3-beta antagonist SB216763; assay type: functional, cell-based; conditions: Homo sapiens, HEK-293T
Summary of the method: (§5)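 HEK293T cells treated with 5 μM SB216763 (GSK3β antagonist) together with various concentrations of compound, in the dark. Free and total β-catenin protein assessed by Western blot.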

[11] = Downregulation of free beta-catenin protein level in HEK293T cells after 3 hrs by Western blotting analysis in presence of GSK3-beta antagonist SB216763 and proteasome inhibitor MG-132; assay type: functional, cell-based; conditions: Homo sapiens; HEK-293T
[12] = system: SW480; assay: Downregulation of free beta-catenin protein level in human SW480 cells at 3 to 10 uM after 20 hrs by Western blotting analysis; assay type: functional, cell-based
[13] = system: DLD-1; assay: Downregulation of cyclin D1 protein level in human DLD1 cells at 3 to 10 uM after 20 hrs by Western blotting analysis; assay type: functional, cell-based; summary of the method: as §3
[14] = system: RKO; assay: Antiproliferative activity against human RKO cells assessed as inhibition of colony formation at 1 to 3 uM after 2 weeks by crystal violet staining-based assay; assay type: functional, cell-based; summary of the method: as §4
[15] = system: SW480; assay: Downregulation of axin2 protein level in human SW480 cells after 20 hrs by Western blotting analysis; assay type: functional, cell-based
[16] = Downregulation of free beta-catenin protein level in HEK293T cells after 3 hrs by Western blotting analysis in presence of dominant negative beta-TrCP; assay type: functional, cell-based; conditions: Homo sapiens; HEK-293T
[17] = system: DLD-1; assay: Downregulation of free beta-catenin protein level in human DLD1 cells at 3 to 10 uM after 20 hrs by Western blotting analysis; assay type: functional, cell-based; summary of the method: as §3
[18] = system: HEK-293T; assay: Effect on total beta-catenin protein level in HEK293T cells at 1 to 10 uM after 3 hrs by Western blotting analysis in presence of GSK3-beta antagonist SB216763; assay type: functional, cell-based; conditions: Homo sapiens; summary of the method: as §5
[19] = system: SW480; assay: Downregulation of total beta-catenin protein level in human SW480 cells at 3 to 10 uM after 20 hrs by Western blotting analysis; assay type: functional, cell-based
[20] = system: IEC-6; assay: Antagonist activity at Beta-catenin/TCF in rat IEC-6 cells assessed as inhibition of Wnt-3a-induced lgr5 expression up to 0.7 uM preincubated for 6 hrs followed by Wnt-3a induction measured after 12 hrs by qPCR analysis; assay type: cell-based; summary of the method: as §2
[21] = system: IEC-6; assay: Antagonist activity at Beta-catenin/TCF in rat IEC-6 cells assessed as inhibition of Wnt-3a-induced axin2 expression up to 0.7 uM preincubated for 6 hrs followed by Wnt-3a induction measured after 12 hrs by qPCR analysis; assay type: cell-based; summary of the method: as §2
[22] = system: RKO; assay: Antiproliferative activity against human RKO cells assessed as inhibition of colony formation at 0.3 to 0.5 uM after 2 weeks by crystal violet staining-based assay; assay type: functional, cell-based
Summary of the method: (§6)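 Cells seeded in medium with 10% serum containing the test compound, kept in the dark; surviving colonies counted two weeks after plating. Colony counts are from two independent experiments at each concentration, each run in triplicate.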

[23] = system: DLD-1; assay: Antiproliferative activity against human DLD1 cells assessed as inhibition of colony formation at 0.3 to 0.5 uM after 2 weeks by crystal violet staining-based assay; assay type: functional, cell-based; summary of the method: as §6
[24] = system: IEC-6; assay: Antagonist activity at Beta-catenin/TCF in rat IEC-6 cells assessed as inhibition of Wnt-3a-induced axin2 expression up to 179 uM preincubated for 6 hrs followed by Wnt-3a induction measured after 12 hrs by qPCR analysis; assay type: cell-based; summary of the method: as §2
[25] = system: IEC-6; assay: Antagonist activity at Beta-catenin/TCF in rat IEC-6 cells assessed as inhibition of Wnt-3a-induced lgr5 expression up to 69 uM preincubated for 6 hrs followed by Wnt-3a induction measured after 12 hrs by qPCR analysis; assay type: cell-based; summary of the method: as §2
[26] = system: IEC-6; assay: Antagonist activity at Beta-catenin/TCF in rat IEC-6 cells assessed as inhibition of Wnt-3a-induced axin2 expression up to 69 uM preincubated for 6 hrs followed by Wnt-3a induction measured after 12 hrs by qPCR analysis; assay type: cell-based; summary of the method: as §2
[27] = system: IEC-6; assay: Antagonist activity at Beta-catenin/TCF in rat IEC-6 cells assessed as inhibition of Wnt-3a-induced axin2 expression up to 1.2 uM preincubated for 6 hrs followed by Wnt-3a induction measured after 12 hrs by qPCR analysis; assay type: cell-based; summary of the method: as §2
[28] = system: IEC-6; assay: Antagonist activity at Beta-catenin/TCF in rat IEC-6 cells assessed as inhibition of Wnt-3a-induced lgr5 expression up to 1.2 uM preincubated for 6 hrs followed by Wnt-3a induction measured after 12 hrs by qPCR analysis; assay type: cell-based; summary of the method: as §2

CCN(CC)CCOc1ccc(-c2nc3c(=O)n(C)c(=O)nc-3n(-c3ccccc3)n2)cc1
Stability [1]: 110% | remaining at 0.5 h, 1 µM [2]: 70.7% | remaining at 1 h, 1 µM [3]: 31.8% | IC50 [4]: 0.3 µM | t1/2 [5]: 34.7 min | IC50 [6]: 0.26 µM | remaining at 10 min, 1 µM [7]: 92.2%

Cn1nc(-c2ccc(Cl)cc2)nc2c(=O)n(C)c(=O)nc1-2
Activity [8]: Active | inhibition [9]: Active | Activity [10]: Active | Activity [11]: inactive | Activity [12]: Active | Activity [13]: Active | inhibition [14]: Active | Activity [15]: Dose-dependent effect | Activity [16]: Active | IC50 [4]: 1.77 µM | Activity [17]: Active | IC50 [6]: 1.53 µM | Activity [18]: inactive | Activity [19]: Active

CCN(CC)CCOc1ccc(-c2nc3c(=O)n(C)c(=O)nc-3n(C)n2)cc1
inhibition [20]: inactive | inhibition [21]: inactive

Cn1ncnc2c(=O)n(C)c(=O)nc1-2
inhibition [22]: Active | inhibition [23]: Active | IC50 [4]: 0.33 µM | IC50 [6]: 0.29 µM

Oc1nc(-c2ccc(C(F)(F)F)cc2)nc2c1CSCC2
IC50 [4]: 0.64 µM | IC50 [6]: 2.9 µM

COc1ccc(-c2nc3c(=O)n(C)c(=O)nc-3n(-c3ccccc3)n2)cc1
IC50 [4]: 2.67 µM | IC50 [6]: 2.1 µM

CCN(CC)CCOc1ccc(-c2nnc3c(n2)c(=O)n(C)c(=O)n3-c2ccccc2)cc1
inhibition [24]: Active | IC50 [6]: 165 µM

COc1c(C[C@@H](C)OC(=O)Oc2ccc(O)cc2)c2c3c(C[C@@H](C)OC(=O)c4ccccc4)c(OC)c(=O)c4c(O)cc(OC)c(c5c(OC)cc(O)c(c1=O)c52)c43 [CALPHOSTIN C]
IC50 [4]: 0.55 µM | IC50 [6]: 0.39 µM

CCN(CC)CCOc1ccc(-c2nnc3c(n2)c(=O)n(C)c(=O)n3C)cc1
inhibition [25]: inactive | inhibition [26]: inactive

COc1ccc(-c2nc3c(=O)n(C)c(=O)nc-3n(C)n2)cc1
Activity [8]: Active | Activity [13]: Active | IC50 [4]: 2.67 µM | IC50 [6]: 1.53 µM

COc1ccc(-c2nc3c(=O)n(C)c(=O)nc-3n(CCO)n2)cc1
inhibition [27]: inactive | inhibition [28]: inactive
